# Measured values published in paper PMC6217710 (Pain Medicine: The Official Journal of the American Academy …, 2018).
# Key:
# healthy male subjects [1] = experiment: Laser-evoked potentials; type: in vivo, human
# Method in brief: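 Crossover in 24 healthy CYP2D6 extensive/intermediate-metabolizer males: 4 double-blind, double-dummy single-dose periods with 6-day washouts. Back skin got topical 1% alcoholic capsaicin under occlusion for 25 min, then two CO2-laser rekindling sessions. Each session used ≥13 80-msec laser stimuli at the fixed individual pain-threshold intensity. Vertex EEG (Cz vs right mastoid, artifacts rejected) recorded predose and hourly to 8 h. Value is the N2-P2 amplitude difference vs placebo.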
# [2] = Plasma pharmacokinetics after single oral dose; type: in vivo; conditions: human, 150 mg
# healthy male subjects [3] = experiment: Safety and tolerability; type: in vivo, human
# healthy male subjects [4] = conditions: previous data in healthy subjects; cited from earlier work
# healthy male subjects [5] = experiment: Postlaser pain visual analog scale; type: in vivo, human; conditions: all subjects
# Method in brief: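 Measured in the same capsaicin-pretreated back-skin sessions of the 4-period crossover (24 healthy males, double-blind, single doses, 6-day washout). Laser intensity was held at each subject's pain threshold, set on untreated skin during screening. After the laser stimuli, subjects rated pain on a 0–100 mm visual analog scale, expressed as %. Ratings were taken predose and hourly up to 8 h, compared against placebo.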
smiles,measurement,setting,value
"CC(C)C[C@H](CN)CC(=O)O [Pregabalin, pregabalin]",Difference in LEP N2-P2 PtP amplitudes,"healthy male subjects [1]; pregabalin 150 mg single dose vs placebo, all subjects (n = 24)",–3.30 μV
same,LEP N2-P2 PtP amplitude value,"healthy male subjects [1]; pregabalin 150 mg, overall, all subjects",26.7 μV
same,Tmax,[2],1.08 h
same,Cmax,"[2]; mean Cmax, pregabalin 150 mg single oral dose",3480 ng/mL
same,Subjects who reported TEAEs,healthy male subjects [3]; during treatment with pregabalin 150 mg,50%
same,Any TEAE,healthy male subjects [3]; pregabalin 150 mg (n = 24),12 (50) No. (%)
same,Dizziness,healthy male subjects [3]; pregabalin 150 mg (n = 24),6 (25) No. (%)
same,Drug-related TEAE,healthy male subjects [3]; pregabalin 150 mg (n = 24),12 (50) No. (%)
same,Fatigue,healthy male subjects [3]; pregabalin 150 mg (n = 24),4 (17) No. (%)
same,Headache,healthy male subjects [3]; pregabalin 150 mg (n = 24),0 No. (%)
same,Nausea,healthy male subjects [3]; pregabalin 150 mg (n = 24),1 (4) No. (%)
same,Serious TEAE,healthy male subjects [3]; pregabalin 150 mg (n = 24),0 No. (%)
same,Somnolence,healthy male subjects [3]; pregabalin 150 mg (n = 24),1 (4) No. (%)
same,Vertigo,healthy male subjects [3]; pregabalin 150 mg (n = 24),3 (13) No. (%)
same,Reductions in PtP amplitudes of LEPs maintained postdose,healthy male subjects [4],more than six hours
same,Start of reductions in PtP amplitudes of LEPs,healthy male subjects [4],one to two hours postadministration
same,Difference in VAS pain,healthy male subjects [5]; pregabalin 150 mg vs placebo,–9.90%
same,VAS pain score,healthy male subjects [5]; pregabalin 150 mg,36.6%
